Data taken from paper PMC3406267 (The Open Medicinal Chemistry Journal, 2012).

Key:
CB2 = details: Fig. 2 and introduction; cited from earlier work
CB2R [1] = details: CB2R-mediated gastrointestinal assays; cited from earlier work
[2] = test system: P-ERK 1/2 expression in HL-60 cells selectively expressing CB2R; details: cited from earlier work
CB2R [3] = biological target: CB2R (Mus musculus, UniProt P47936); assay: Radioligand binding, CB2R, [3H]-CP-55,940 competition in mouse spleen homogenate
CB1R = CB1R (Mus musculus, UniProt P47746); assay: Radioligand binding, CB1R, [3H]-CP-55,940 competition in mouse brain
[4] = test system: P-ERK 1/2 expression in HL-60 cells selectively expressing CB2R; assay: P-ERK 1/2 expression; type: cell-based, human
Summary of the method: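 HL-60 cells grown at 37 °C, 5% CO2, in RPMI 1640 with 10% heat-inactivated FBS, 25 mM HEPES, 2.5 mM pyruvate and gentamicin, and used at 80% confluency. Compounds were given in medium with 1% DMSO for 15 min, with or without 75 nM AM630 added 5 min before. Lysates (HEPES pH 7.9, 4 °C) were western-blotted for P-ERK1/2. Values are % of vehicle, five separate experiments, ±SEM.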

Sequence of CB1R (P47746 whole entry): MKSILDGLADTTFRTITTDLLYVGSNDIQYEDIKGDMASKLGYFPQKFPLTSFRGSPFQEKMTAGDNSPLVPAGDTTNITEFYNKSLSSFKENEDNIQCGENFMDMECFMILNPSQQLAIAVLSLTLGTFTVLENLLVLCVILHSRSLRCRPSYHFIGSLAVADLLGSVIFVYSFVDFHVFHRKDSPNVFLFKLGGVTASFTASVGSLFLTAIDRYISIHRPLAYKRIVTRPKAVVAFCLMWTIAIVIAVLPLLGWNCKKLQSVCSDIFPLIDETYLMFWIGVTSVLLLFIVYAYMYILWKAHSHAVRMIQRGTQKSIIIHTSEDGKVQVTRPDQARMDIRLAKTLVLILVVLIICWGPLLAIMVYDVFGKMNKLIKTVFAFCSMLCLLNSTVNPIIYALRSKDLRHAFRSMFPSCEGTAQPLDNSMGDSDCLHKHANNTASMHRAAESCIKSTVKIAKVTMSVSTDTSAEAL
Sequence of CB2R (Mus musculus, UniProt P47936) (P47936 whole entry): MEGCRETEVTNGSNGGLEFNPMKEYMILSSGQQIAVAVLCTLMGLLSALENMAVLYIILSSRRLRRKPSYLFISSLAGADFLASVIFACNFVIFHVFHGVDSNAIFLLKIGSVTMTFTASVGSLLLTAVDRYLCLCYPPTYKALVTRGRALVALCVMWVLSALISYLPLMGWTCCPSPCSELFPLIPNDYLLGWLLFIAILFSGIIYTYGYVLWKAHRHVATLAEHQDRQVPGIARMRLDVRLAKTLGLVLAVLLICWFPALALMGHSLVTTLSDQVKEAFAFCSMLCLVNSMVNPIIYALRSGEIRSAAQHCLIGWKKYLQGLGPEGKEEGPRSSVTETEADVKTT

Compound | Ki (CB2R [3]) [nM] | Ki (CB1R) [nM] | also measured
5-(4-chloro-3-methylphenyl)-1-(4-methylbenzyl)-N-fenchyl-1H-pyrazole-3-carboxamide [Compound 1] |  |  | selectivity ratio KiCB1/KiCB2 of SR144528 (CB2): > 600; in vivo CB2R antagonist activity (CB2R [1]): remarkable in vivo CB2R antagonist activity
Cc1ccc2c(c1)Cc1c(C(=O)NN3CCCCC3)nn(-c3ccc(Cl)cc3Cl)c1-2 [Compound 2, 1-(2,4-dichlorophenyl)-6-methyl-N-(piperidin-1-yl)-1,4-dihydroindeno[1,2-c]pyrazole-3-carboxamide] |  |  | CB2 intrinsic activity in vitro [2]: CB2 agonist activity in vitro
Cc1cc2c(cc1Cl)-c1c(c(C(=O)NC3CC4CCC3(C)C4(C)C)nn1-c1ccc(Cl)cc1Cl)C2 (stereo not drawn) [Compound 6, N-Bornyl-7-chloro-1-(2,4-dichlorophenyl)-6-methyl-1,4-dihydroindeno[1,2-c]pyrazole-3-carboxamide] | 474 ± 25 | 2670 ± 167 | 
Cc1cc2c(cc1Cl)-c1c(c(C(=O)NC3CC(C)CCC3C(C)C)nn1-c1ccc(Cl)cc1Cl)C2 (stereo not drawn) [Compound 9, N-Menthyl-7-chloro-1-(2,4-Dichlorophenyl)-6-methyl-1,4-dihydroindeno[1,2-c]pyrazole-3-carboxamide] | 3100 ± 283 | 1250 ± 359 | 
Cc1cc2c(cc1Cl)-c1c(c(C(=O)NC34CC5CC(CC(C5)C3)C4)nn1-c1ccc(Cl)cc1Cl)C2 [Compound 10, N-Adamant-1-yl-7-chloro-1-(2,4-dichlorophenyl)-6-methyl-1,4-dihydroindeno[1,2-c]pyrazole-3-carboxamide] | 425 ± 95 | 1300 ± 347 | 
Cc1cc2c(cc1Cl)-c1c(c(C(=O)NC3C4CC5CC(C4)CC3C5)nn1-c1ccc(Cl)cc1Cl)C2 (stereo not drawn) [Compound 11, N-Adamant-2-yl-7-chloro-1-(2,4-dichlorophenyl)-6-methyl-1,4-dihydroindeno[1,2-c]pyrazole-3-carboxamide] | 275 ± 25 | 4620 ± 857 | 
Cc1cc2c(cc1Cl)-c1c(c(C(=O)N[C@H]3CC[C@H](C)CC3)nn1-c1ccc(Cl)cc1Cl)C2 [Compound 14, Trans-N-(4-Methylcyclohexyl)-7-chloro-1-(2,4-dichlorophenyl)-6-meth-yl-1,4-dihydroindeno[1,2-c]pyrazole-3-carboxamide] | 325 ± 53 | > 5000 | 
Cc1cc2c(cc1Cl)-c1c(c(C(=O)NC3CCCCCC3)nn1-c1ccc(Cl)cc1Cl)C2 [Compound 16, N-Cycloheptyl-7-chloro-1-(2,4-dichlorophenyl)-6-methyl-1,4-dihydroindeno[1,2-c]pyrazole-3-carboxamide] | 1520 ± 1240 | 3750 ± 1250 | 
Cc1cc2c(cc1Cl)-c1c(c(C(=O)Nc3cccc4ccccc34)nn1-c1ccc(Cl)cc1Cl)C2 [Compound 18, N-(Naphthalen-1-yl)-7-chloro-1-(2,4-dichlorophenyl)-6-methyl-1,4-dihydroindeno[1,2-c]pyrazole-3-carboxamide] | 1130 ± 125 | > 5000 | 
Cc1cc2c(cc1Cl)-c1c(c(C(=O)NC(C)c3cccc4ccccc34)nn1-c1ccc(Cl)cc1Cl)C2 (stereo not drawn) [Compound 19, N-(1-(1-Naphthyl)ethyl)-7-chloro-1-(2,4-dichlorophenyl)-6-methyl-1,4-dihydroindeno[1,2-c]pyrazole-3-carboxamide] | 2400 ± 400 | > 5000 | 
Cc1cc2c(cc1Cl)Cc1c(C(=O)NC34CC5CC(CC(C5)C3)C4)nn(-c3ccc(Cl)cc3Cl)c1-2 [Compound 24, N-Adamant-1-yl-6-chloro-1-(2,4-dichlorophenyl)-7-methyl-1,4-dihydroindeno[1,2-c]pyrazole-3-carboxamide] | 1350 ± 813 | 4750 ± 20 | 
Cc1c(C(=O)c2cccc3ccccc23)c2cccc3c2n1[C@H](CN1CCOCC1)CO3 [WIN 55,212-2] |  |  | P-ERK 1/2 expression, percentage of increment versus vehicle ([4]; 75 nM (dose of maximum effect), 15 min exposure): +83.2 ± 18.9%; Effect on P-ERK 1/2 expression after 5 min pre-treatment with CB2 antagonist AM630 ([4]; AM630 75 nM, agonist at dose of maximum effect, 15 min): counteracted; P-ERK 1/2 expression in treated HL-60 cells versus vehicle ([4]; western blot, 15 min exposure): significant increase
